Experimental data collected from several papers.
Compare with care: the assays were run in different laboratories.
Target: Serine/threonine-protein kinase VRK2 (VRK2, Homo sapiens, UniProt Q86Y07)

O=C(NCCCN1CCOCC1)c1ccc(Nc2nccc(-c3cc4ccccc4s3)n2)cc1  remaining binding (binding; competition with immobilised ligand; 1 µM): 100%
CNC(=O)[C@@H]1CC[C@@H](n2c(-c3ccc4cnccc4c3)nc3ccc(C(=O)NCc4cccc(C(N)=O)c4)cc32)C1  remaining binding (binding; competition with immobilised ligand; 1 µM): 100%
CN(c1nccc(-c2cnn3ncccc23)n1)C1CC1  remaining binding (binding; 1 µM): 100%
COc1ncc2cc3ccccc3nc2c1C#N  remaining binding (cell-free assay; competition with immobilised ligand; 5 µM): 98%
O=C(Nc1c[nH]nc1C(=O)NC1CCNCC1)c1cc(F)cc(F)c1  remaining binding (binding; competition with immobilised ligand; 1 µM): 100%
N[C@H]1CCN(c2nccc(-c3cnn4ncccc34)n2)C1  remaining binding (binding; 1 µM): 83%
CC(C)CC(=O)N1CCc2nc(-c3ccc(Br)cc3)nc(N(C)Cc3ccccc3)c2C1  remaining binding (cell-free assay; competition with immobilised ligand; 0.1 µM): 77%
COc1ccnn2ncc(-c3ccnc(N(C)C)n3)c12  remaining binding (binding; 1 µM): 100%
O=C(NCCCC1CCCCC1)c1ccc(CNC(=O)c2cnn(-c3ccccc3)c2C(F)(F)F)cc1  remaining binding (cell-free assay; competition with immobilised ligand; 0.1 µM): 100%
CN(C)c1nccc(-c2cnc3ncccn23)n1  remaining binding (binding; 1 µM): 64%
C[C@@H](c1ccc(-n2cnc3c(N)ncnc32)cc1)N1CCc2nn(C)c(Cc3ccccc3)c2C1=O  remaining binding (binding; competition with immobilised ligand; 0.1 µM): 47%
c1cncc(-c2cccc(Nc3nccc(NC4CCCCC4)n3)c2)c1  remaining binding (binding; competition with immobilised ligand; 10 µM): 82%
CNC(=O)Nc1ccc2c(c1)CC[C@@]21OC(=O)N(CC(=O)N(Cc2ccc(F)cc2)[C@@H](C)C(F)(F)F)C1=O  remaining binding (cell-free assay; competition with immobilised ligand; 1 µM): 91%
COc1cnc(Nc2cccc(S(N)(=O)=O)c2)nc1N1CCN(c2ccccc2)CC1  remaining binding (binding; competition with immobilised ligand; 1 µM): 69%
C[C@@H]1CCN(c2nccc(-c3cnn4ncccc34)n2)C1  remaining binding (binding; 1 µM): 82%
C=CC(=O)N1CCC(C(=O)NCC(=O)N2CCN(c3nc(-c4cnc(N)nc4C(F)F)nc(N4CCOCC4)n3)CC2)CC1  remaining binding (binding; competition with immobilised ligand; 1 µM): 93%
Cc1c(NC(=O)c2cc(C(N)=O)nc3cc(F)ccc23)c(C(F)(F)F)nn1Cc1ccc(C(C)(C)C)cc1  remaining binding (cell-free assay; competition with immobilised ligand; 1 µM): 95%
O=C(c1ccc(Nc2nccc(-c3cc4ccccc4s3)n2)cc1)N1CCC(N2CCCC2)CC1  remaining binding (binding; competition with immobilised ligand; 1 µM): 35%
CC1=C(C#N)C(c2ccc3c(c2)c(NC(=O)c2ccccc2C)nn3C)C(C#N)=C(C)N1  remaining binding (cell-free assay; competition with immobilised ligand; 1 µM): 72%
CN(C)c1nccc(-c2cnn3ncccc23)n1  remaining binding (binding; 1 µM): 80%
Cc1cnc(Nc2ccc(C(=O)N3CCC(N4CCCC4)CC3)cc2)nc1-c1cc2ccccc2s1  remaining binding (binding; competition with immobilised ligand; 1 µM): 81%
CCCCN(CCCC)C(=O)CN1C[C@@H](c2cc(OC)c3c(c2)OCO3)[C@H](C(=O)O)[C@H]1CC(C)(C)CCC  remaining binding (cell-free assay; competition with immobilised ligand; 1 µM): 95.4%
